Source: ChEMBL document CHEMBL4373708 (J Med Chem, 2019)
Calls of active or inactive are those of the source. The rule behind the calls is not given here.

Tests used:
Chloride anion exchanger = target: T1, Chloride anion exchanger (Mus musculus, UniProt Q9WVC8)
T1 sequence (Q9WVC8 whole entry): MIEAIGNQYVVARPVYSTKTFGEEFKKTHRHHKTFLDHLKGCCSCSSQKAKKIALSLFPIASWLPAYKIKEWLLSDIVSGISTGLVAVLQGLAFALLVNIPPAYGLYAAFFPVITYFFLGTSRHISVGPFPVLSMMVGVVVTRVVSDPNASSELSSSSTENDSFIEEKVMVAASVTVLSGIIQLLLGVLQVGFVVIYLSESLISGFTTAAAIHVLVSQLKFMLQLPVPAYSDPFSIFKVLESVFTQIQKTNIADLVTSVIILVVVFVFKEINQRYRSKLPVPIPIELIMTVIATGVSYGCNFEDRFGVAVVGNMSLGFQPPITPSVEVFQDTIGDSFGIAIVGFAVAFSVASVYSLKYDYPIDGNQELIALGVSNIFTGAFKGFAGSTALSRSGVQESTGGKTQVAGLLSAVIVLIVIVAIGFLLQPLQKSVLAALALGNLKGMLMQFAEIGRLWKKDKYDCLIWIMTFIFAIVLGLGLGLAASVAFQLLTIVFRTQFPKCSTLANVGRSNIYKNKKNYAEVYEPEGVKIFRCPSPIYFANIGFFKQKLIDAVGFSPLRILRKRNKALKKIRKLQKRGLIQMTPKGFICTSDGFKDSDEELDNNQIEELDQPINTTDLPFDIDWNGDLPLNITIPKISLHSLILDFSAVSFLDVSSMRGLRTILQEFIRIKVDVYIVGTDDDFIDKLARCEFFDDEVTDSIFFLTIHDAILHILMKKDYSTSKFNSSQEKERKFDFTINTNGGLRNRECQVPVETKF

[1] = Toxicity in CD-1 mouse assessed as effect on stool weight at 10 mg/kg, po administered via gavage for 1 hr; assay type: organism-based; conditions: in vivo
How it was run: (§1)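 Female CD1 mice aged 8–10 weeks without loperamide: 10 mg/kg compound or vehicle (PBS with 5% DMSO and 20% (2-hydroxypropyl)-β-cyclodextrin) by gavage, 1 h before ip injection of loperamide vehicle (5% ethanol in PBS). Mice were caged singly in metabolic cages and stool collected 3 h for weight, pellet count and water content (dried 80 °C, 24 h).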

[2] = Toxicity in CD-1 mouse assessed as effect on stool water content at 10 mg/kg, po administered via gavage for 1 hr; assay type: organism-based; conditions: in vivo
How it was run: as §1

[3] = Tmax in mouse at 10 mg/kg, po by LC-MS analysis; assay type: ADME, organism-based; conditions: in vivo
How it was run: (§2)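 Single intraperitoneal or oral dose in mice at 5 mg/kg (vehicle: saline with 5% DMSO and 10% Kolliphor HS 15) or 10 mg/kg (vehicle: PBS with 5% DMSO and 20% (2-hydroxypropyl)-β-cyclodextrin). Blood taken by retroorbital puncture at set times, serum separated by centrifugation at 4000 g for 20 min at 24 °C, compound quantified by LC/MS.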

[4] = AUC in mouse at 10 mg/kg, po by LC-MS analysis; assay type: ADME, organism-based; conditions: in vivo
How it was run: as §2

[5] = AUC in mouse at 10 mg/kg, ip by LC-MS analysis; assay type: ADME, organism-based; conditions: in vivo
How it was run: as §2

[6] = Cmax in mouse at 10 mg/kg, ip by LC-MS analysis; assay type: ADME, organism-based; design: dose 10 mg/kg, route intraperitoneal; conditions: in vivo
How it was run: as §2

Mus musculus [7] = assay: Anti-absorptive activity in loperamide-induced CD-1 mouse model of constipation assessed as improvement in stool water content at 3 mg/kg, po administered via gavage for 1 hr prior to loperamide challenge and measured after 3 hrs; assay type: functional, organism-based
How it was run: (§3)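 Mice were held singly in metabolic cages with food and water. Stool was collected 3 h for weight and pellet count; water content = (wet−dry)/wet after drying 24 h at 80 °C. 5-8 mice/group, one-way ANOVA with Newman-Keuls.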

[8] = Drug level in mouse serum at 10 mg/kg, po or ip measured after 72 hrs by LC-MS analysis; assay type: ADME, organism-based; conditions: read-out: Drug uptake
How it was run: as §2

Mus musculus [9] = assay: Anti-absorptive activity in loperamide-induced CD-1 mouse model of constipation assessed as improvement in fecal pellet number at 3 mg/kg, po administered via gavage for 1 hr prior to loperamide challenge and measured after 3 hrs; assay type: functional, organism-based
How it was run: as §3

[10] = Tmax in mouse at 10 mg/kg, ip by LC-MS analysis; assay type: ADME, organism-based; conditions: in vivo
How it was run: as §2

Mus musculus [11] = assay: Anti-absorptive activity in loperamide-induced CD-1 mouse model of constipation assessed as stool hydration at 1 mg/kg, po administered via gavage for 1 hr prior to loperamide challenge and measured after 3 hrs relative to control; assay type: functional
How it was run: as §3

[12] = Toxicity in CD-1 mouse assessed as effect on fecal pellet number at 10 mg/kg, po administered via gavage for 1 hr; assay type: organism-based; conditions: in vivo
How it was run: as §1

Mus musculus [13] = assay: Anti-absorptive activity in loperamide-induced CD-1 mouse model of constipation assessed as improvement in stool weight at 3 mg/kg, po administered via gavage for 1 hr prior to loperamide challenge and measured after 3 hrs; assay type: functional, organism-based
How it was run: as §3

[14] = Cmax in mouse at 10 mg/kg, po by LC-MS analysis; assay type: ADME, organism-based; design: dose 10 mg/kg, route oral; conditions: in vivo
How it was run: as §2

Mus musculus [15] = assay: Anti-absorptive activity in loperamide-induced CD-1 mouse model of constipation assessed as improvement in stool weight at 5 mg/kg, po administered via gavage for 1 hr prior to loperamide challenge and measured after 3 hrs; assay type: functional, organism-based
How it was run: (§4)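 Female CD1 mice aged 8–10 weeks were gavaged with 5 mg/kg compound or vehicle 1 h before ip loperamide (0.3 mg/kg in 5% ethanol/PBS). Mice were kept singly in metabolic cages and stool collected for 3 h. Total weight and pellet number were recorded; water content = (wet−dry)/wet after drying at 80 °C for 24 h. Mean ± S.E.M., 4-6 mice per group.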

[16] = Tmax in mouse at 5 mg/kg, po by LC-MS analysis; assay type: ADME, organism-based; conditions: in vivo
How it was run: as §2

[17] = Cmax in mouse at 5 mg/kg, po by LC-MS analysis; assay type: ADME, organism-based; design: dose 5 mg/kg, route oral; conditions: in vivo
How it was run: as §2

Mus musculus [18] = assay: Anti-absorptive activity in loperamide-induced CD-1 mouse model of constipation assessed as improvement in stool water content at 5 mg/kg, po administered via gavage for 1 hr prior to loperamide challenge and measured after 3 hrs; assay type: functional, organism-based
How it was run: as §4

[19] = Cmax in mouse at 5 mg/kg, ip by LC-MS analysis; assay type: ADME, organism-based; design: dose 5 mg/kg, route intraperitoneal; conditions: in vivo
How it was run: as §2

[20] = Drug uptake in mouse serum at 5 mg/kg, po or ip measured after 16 hrs by LC-MS analysis; assay type: ADME, organism-based; conditions: in vivo
How it was run: as §2

[21] = AUC in mouse at 5 mg/kg, po by LC-MS analysis; assay type: ADME, organism-based; conditions: in vivo
How it was run: as §2

Mus musculus [22] = assay: Anti-absorptive activity in loperamide-induced CD-1 mouse model of constipation assessed as improvement in fecal pellet number at 5 mg/kg, po administered via gavage for 1 hr prior to loperamide challenge and measured after 3 hrs; assay type: functional, organism-based
How it was run: as §4

[23] = Tmax in mouse at 5 mg/kg, ip by LC-MS analysis; assay type: ADME, organism-based; conditions: in vivo
How it was run: as §2

[24] = AUC in mouse at 5 mg/kg, ip by LC-MS analysis; assay type: ADME, organism-based; conditions: in vivo
How it was run: as §2

Question: With `Cc1c(CC(=O)O)c(=O)oc2c(C)c(OCc3cccc(I)c3)ccc12` as the compound, how does the IC50 (Chloride anion exchanger) read?
Answer: 0.035 µM

Question: And the Activity [1]?
Answer: Non-Toxic

Question: And the Activity [2]?
Answer: Non-Toxic

Question: And the Tmax [3]?
Answer: 390 min

Question: And the AUC [4]?
Answer: 130 µM·h

Question: And the AUC [5]?
Answer: 331 µM·h

Question: What about the Cmax [6] of the same compound?
Answer: 29.1 µM

Question: And the Activity (Mus musculus [7])?
Answer: Active

Question: And the concentration at 72 h [8]?
Answer: 1 µM

Question: What about the Activity (Mus musculus [9]) of the same compound?
Answer: Active

Question: What about the Tmax [10] of the same compound?
Answer: 30 min

Question: And the Activity (Mus musculus [11])?
Answer: >50%

Question: And the Activity [12]?
Answer: Non-Toxic

Question: What about the Activity (Mus musculus [13]) of the same compound?
Answer: Active

Question: What about the Cmax [14] of the same compound?
Answer: 4.7 µM

Question: For `Cc1c(CC(=O)O)c(=O)oc2c(C)c(OCc3cccc(C(F)(F)F)c3)ccc12`, which IC50 (Chloride anion exchanger) is on record?
Answer: 0.023 µM

Question: And the Activity (Mus musculus [15])?
Answer: Active

Question: And the Tmax [16]?
Answer: 48 min

Question: What about the Cmax [17] of the same compound?
Answer: 12.9 µM

Question: What about the Activity (Mus musculus [18]) of the same compound?
Answer: Active

Question: And the Cmax [19]?
Answer: 70.2 µM

Question: And the Drug uptake [20]?
Answer: Active

Question: What about the AUC [21] of the same compound?
Answer: 69 µM·h

Question: What about the Activity (Mus musculus [22]) of the same compound?
Answer: Active

Question: And the Tmax [23]?
Answer: 48 min

Question: What about the AUC [24] of the same compound?
Answer: 418 µM·h
